Published values collected from several papers.
Lines come from different studies, so protocols differ. ≈ marks a conversion by molar mass, not a printed value.
Organism: Staphylococcus aureus

| Compound | assay | test system | conditions | endpoint | value |
| --- | --- | --- | --- | --- | --- |
| O=C(O)c1cn(C2CC2)c2cc(N3CCNCC3)c(F)cc2c1=O | microbial growth, well diffusion | ATCC23235 | 100 µg/mL | inhibition zone | 36 mm |
| Cc1onc(-c2ccccc2)c1C(=O)N[C@@H]1C(=O)N2[C@@H]1SC(C)(C)[C@@H]2C(=O)O | microbial growth | MRSA | drug-resistant strain | MIC | > 4 µg/mL |
| C[C@@H](N)[C@H](O)CCCCCCCC(=O)CCCCCCCCCCCCCC[C@@H](O[C@@H]1O[C@H](CO)[C@H](O)[C@H](O)[C@H]1O)[C@@H](C)N | microbial growth, resazurin | ATCC12600 | 50 µM | inhibition | 99% |
| C[C@@H]1C[C@@H]([C@H](O)CC2CC(=O)NC(=O)C2)C(=O)[C@@H](C)C1 | microbial growth, broth dilution | ATCC6538 | – | MIC | 28 µg/mL |
| C[C@H]1COc2c(N3CCN(C)CC3)c(F)cc3c(=O)c(C(=O)O)cn1c23 | microbial growth | MRSA | drug-resistant strain | MIC | 0.25 µg/mL |
| COc1ccc2c(c1OC)CN1CCc3cc4c(cc3C1C2)OCO4 (stereo not shown) | microbial growth | – | 24 h | MIC50 | > 1600 µM |
| CN(C)[C@@H]1C(O)=C(C(N)=O)C(=O)[C@@]2(O)C(O)=C3C(=O)c4c(O)cccc4[C@@](C)(O)[C@H]3C[C@@H]12 | microbial growth, broth dilution | ATCC33591 MRSA | 16 h, drug-resistant strain | MIC | 100 µM |
| CC(=O)NC[C@H]1CN(c2ccc(N3CCOCC3)c(F)c2)C(=O)O1 | microbial killing | ATCC43300 MRSA | – | MBC | 40.6 µg/mL (≈ 120 µM) |
| O=C/C=C/c1ccccc1 | microbial growth, well diffusion | MTCC96 | 1000 µg/mL, 18 h | inhibition zone | 8 mm |
| O=C(O)c1cn(C2CC2)c2cc(N3CCNCC3)c(F)cc2c1=O | microbial growth, broth dilution | ATCC33591 MRSA | 16 h, drug-resistant strain | MIC | 6.25 µM |
| CCOC(=O)/C=C1/SC(N/N=C/c2c(-c3ccc(F)cc3)nc3ncccn23)=NC1=O | microbial growth, well diffusion | ATCC23235 | 100 µg/mL | inhibition zone | 10 mm |
| CCc1ccc(N2C(=O)/C(=C3/C(=O)N(C)c4ccc(Cl)cc43)NC2=S)cc1 | microbial growth, broth dilution | ATCC43300 MRSA | – | MIC | 9.2 µg/mL |
| COc1cccc(OC)c1C(=O)N[C@@H]1C(=O)N2[C@@H]1SC(C)(C)[C@@H]2C(=O)O | microbial growth, broth dilution | ATCCBAA44 | drug-resistant strain | MIC | > 64 µg/mL |
| CC(=O)NC[C@H]1CN(c2ccc(N3CCOCC3)c(F)c2)C(=O)O1 | microbial growth, broth dilution | MRSA | – | MIC | 1 µg/mL |
| CN1C(=S)N(c2ccccc2)C(=O)/C1=C1/C(=O)N(C)c2ccc(Cl)cc21 | microbial growth, broth dilution | ATCC43300 MRSA | – | MIC | 2.4 µg/mL |
| CN[C@H](CC(C)C)C(=O)N[C@H]1C(=O)N[C@@H](CC(N)=O)C(=O)N[C@H]2C(=O)N[C@H]3C(=O)N[C@H](C(=O)N[C@H](C(=O)O)c4cc(O)cc(O)c4-c4cc3ccc4O)[C@H](O)c3ccc(c(Cl)c3)Oc3cc2cc(c3O[C@@H]2O[C@H](CO)[C@@H](O)[C@H](O)[C@H]2O[C@H]2C[C@](C)(N)[C@H](O)[C@H](C)O2)Oc2ccc(cc2Cl)[C@H]1O | microbial growth, broth dilution | ATCCBAA44 | drug-resistant strain | MIC | 1 µg/mL |
